High-throughput results as filed in PubChem.
GSH fluor: GSH bead compound fluorescence profile; GSH beads flow cytometry, compound fluorescence 488/530 nm; hits give high values; fluorescence (KMESF) at 10 µM; 190,000 tested, 0.25% active; AID 1776; in the data active means fluorescence above about 89;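 further: glutathione beads carrying GST-tagged Bcl family fusion proteins plus one bare bead set; values are compound well signal with DMSO vehicle wells as background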
NCF1 inh: inhibitors of human p47phox binding. p47phox/p22phox peptide binding, fluorescence polarization, 2 h. inhibition, % at 24.7 µM. P14598. AID 1274. 220,000 tested, 0.53% active;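 active means inhibition above about 30%, limit read from the data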;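 further: 0% = p47phox with labelled peptide and 100% = labelled peptide alone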
Target sequence (P14598 whole entry, looked up): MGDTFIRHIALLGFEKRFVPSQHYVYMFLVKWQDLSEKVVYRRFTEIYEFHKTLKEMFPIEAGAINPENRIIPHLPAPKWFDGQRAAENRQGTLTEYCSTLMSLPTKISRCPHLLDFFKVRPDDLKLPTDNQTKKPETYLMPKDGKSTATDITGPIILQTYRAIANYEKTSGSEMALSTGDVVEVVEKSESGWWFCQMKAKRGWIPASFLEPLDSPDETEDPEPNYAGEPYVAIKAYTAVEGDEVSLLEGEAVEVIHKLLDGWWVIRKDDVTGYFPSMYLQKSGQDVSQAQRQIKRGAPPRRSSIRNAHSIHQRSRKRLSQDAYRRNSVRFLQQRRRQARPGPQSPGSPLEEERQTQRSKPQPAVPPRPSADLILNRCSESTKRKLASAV
Avidin fluor: avidin bead compound fluorescence profile. 220,000 tested, 0.38% active. fluorescence (KMESF) at 10 µM. Avidin beads, compound fluorescence 488/530 nm, flow cytometry; hits give high values; in the data active means fluorescence above about 47
Diaph act CS: diaphorase activation or chemical reduction counter-screen; Diaphorase/resazurin coupled assay, resorufin fluorescence, 16 min; hits give high values; 1 = vehicle wells, 0 = NADH-free wells; activation factor at 20 µM; 190,000 tested, 0.005% active; AID 1229;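 active means diaphorase activity raised at least twofold by the compound at 20 µM; inactive means activation factor below 2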
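Test system: Clostridium kluyveri diaphorase, purified enzyme. Buffer or medium: 50 mM HEPES pH 7.4 buffer plus MgCl2 and Tween 20. Also added: 0.114 mM NADH and 0.1 mM resazurin, final amounts. Dosing: compound 20 µM once, DMSO 1%. Schedule: 16 min enzyme reaction, ambient temperature. Detection: fluorescence of resorufin, 544 nm excitation, 590 nm emission.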
PMI act hi M6P: activators of human phosphomannose isomerase at near-saturating mannose 6-phosphate. P34949. coupled PMI enzyme assay, resazurin fluorescence, 20 min; hits give high values; 1 = untreated enzyme, 0 = substrate-free blank. activation factor at 20 µM. 190,000 tested, 0.34% active. AID 1216;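 active means activation factor of 2 or more at 20 µM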
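Material: human phosphomannose isomerase with PGI, G6PDH, diaphorase coupling enzymes. Quantity: 15 ng/mL PMI. Medium: HEPES pH 7.4 buffer with MgCl2 and Tween-20. Reagent: Near-saturating mannose-6-phosphate, 1.0 mM. Compound: 20 µM single dose. Times: enzyme reaction with compound 20 min at room temperature. Detection: resorufin fluorescence at Ex 544/Em 590 nm.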
PMI act: increases human mannose-6-phosphate isomerase activity. AID 1214. 190,000 tested, 0.005% active. activation factor at 20 µM. purified human PMI, coupled resazurin fluorescence, 20 min; hits give high values; 1 = vehicle control, 0 substrate-free wells;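 active means activation factor of 2 or more at 20 µM, relative to plate controls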
An asterisk follows results filed as active; x = not tested or not shown. This is a sample that favours compounds with a hit; in the whole collection about 1.4% have one here.

SMILES	GSH fluor	NCF1 inh	Avidin fluor	Diaph act CS	PMI act hi M6P	PMI act
Cn1c(C(=O)NCc2cccs2)cc2oc3ccccc3c21	27	-12	34	0.8	0.8	0.8
O=c1c2ccccc2sn1-c1nccs1	9	104*	16	0.5	0	-0.1
Cc1cccc(-c2nnn(C/C(N)=N/O)n2)c1	11	0	14	x	x	x
CN(O)C(=O)Nc1ccc([N+](=O)[O-])cc1	20	128*	8	0.8	1	1
CCCC(=O)NC(=S)Nc1cccc2c(O)cccc12	15	-7	11	0.7	0.6	1
CC1(C(=O)O)Sc2[nH]c(=O)sc2C2c3ccccc3OC(=O)C21 (centres undefined)	8	-5	9	0.7	0.9	0.9
O=C(O)c1ccc(N/N=C/c2ccc(-c3cc(Cl)ccc3Cl)o2)cc1	x	-25	9	x	x	x
CCOC(=O)C1C(c2cccs2)NC(=O)N(C)C1(O)C(F)(F)F (centres undefined)	10	-7	59*	0.9	0.9	0.9
COc1nc(Nc2ccc(C(C)=O)cc2)nc(OC)n1	33	-9	76*	1	1	0.9
CCc1ccc2c(CN3CCc4cc(OC)c(OC)cc4C3)cc(=O)oc2c1	21	-27	10	0.9	2.2*	1.5
O=C(NCCCN1CCCC1)C1CCN(C(=O)c2cc3sccc3n2Cc2ccc(F)cc2)CC1	31	-5	193*	1	1	1
O=C(Nc1ccccn1)c1onc2c1CCCC2	11	-11	4	0.9	0.9	0.9
Cc1ccc(NC(=O)c2cccc3c2-c2ccccc2C3=O)cc1C	21	-8	15	0.8	1	0.9
O=C(O)/C=C/C(=O)NCCc1ccc(Cl)cc1	x	3	7	x	x	x
O=C(NNC(=O)c1cccc2ccccc12)c1ccc(-c2ccccc2)cc1	10	-8	6	0.9	0.9	0.9
CCn1c(C)cc(/C=C2\NC(=O)N(CC(=O)Nc3cccc(C)c3)C2=O)c1C	43	6	9	0.9	1	1
CCCNc1[nH]c(=O)n(C)c(=O)c1N=O	8	-13	69*	1	1	1
CCOC(=O)c1c(/N=C/N(C)C)sc(C)c1C	12	-6	45	0.9	1.1	1
O=C(Nc1ccc(S(=O)(=O)Nc2nccc(C3Cc4ccccc4C(=O)O3)n2)cc1)c1ccccc1 (centres undefined)	33	-21	27	0.8	1.1	1
Cc1ccc(-c2ccc(/C=N\NC(=O)c3cc4c(ccc5ccccc54)o3)o2)cc1[N+](=O)[O-]	24	39*	14	1	1.1	1
CCCCNC(=O)C1CCN(S(=O)(=O)N2CCOCC2)CC1	22	-2	8	1	1	1.4
CCCCCC1(C)NC(=S)N(c2ccccc2)N1 (centres undefined)	13	-8	10	1	3.1*	2*
CN(C)C(=O)Cn1c(=O)n(C)c2ccccc21	21	-10	10	0.9	1	1.1
CC(=O)Oc1ccc2oc3c(c2c1)C(=O)CCC3	260*	-10	8	0.8	0.9	1
C(=C\c1ccco1)/C1=NN(c2ccccc2)C(c2ccco2)C1 (centres undefined)	13	-26	13	0.9	2.2*	1.6
Nc1nc(NCc2ccco2)nc(Nc2ccccc2)c1[N+](=O)[O-]	x	76*	2	x	x	x
Cc1cc(C(=O)CSc2nc3ccccc3c(=O)n2C)c(C)n1Cc1ccc2c(c1)OCO2	12	-49	152*	0.9	0.8	0.9
O=c1c2ccccc2sn1-c1ccccc1	15	60*	6	0.9	0.4	0.1
O=C(NCCCn1ccnc1)/C(=C\c1cccs1)NC(=O)c1ccco1	10	-4	11	0.9	1	1.1
